Structures are written as SMILES. Active and inactive are the calls of the source. The calls are words filed in the database; no cut-off is given here.

For one assay, the target named is T1, Glycogen synthase kinase-3 beta (Homo sapiens, UniProt P49841). The assay can be described thus: Inhibition of recombinant human GSK3beta using prephosphorylated peptide as substrate measured after 30 mins by Kinase-glo luminescence assay. On the technique in general: In Kinase-Glo more light means more ATP remaining.
Target sequence in this assay (P49841 whole entry): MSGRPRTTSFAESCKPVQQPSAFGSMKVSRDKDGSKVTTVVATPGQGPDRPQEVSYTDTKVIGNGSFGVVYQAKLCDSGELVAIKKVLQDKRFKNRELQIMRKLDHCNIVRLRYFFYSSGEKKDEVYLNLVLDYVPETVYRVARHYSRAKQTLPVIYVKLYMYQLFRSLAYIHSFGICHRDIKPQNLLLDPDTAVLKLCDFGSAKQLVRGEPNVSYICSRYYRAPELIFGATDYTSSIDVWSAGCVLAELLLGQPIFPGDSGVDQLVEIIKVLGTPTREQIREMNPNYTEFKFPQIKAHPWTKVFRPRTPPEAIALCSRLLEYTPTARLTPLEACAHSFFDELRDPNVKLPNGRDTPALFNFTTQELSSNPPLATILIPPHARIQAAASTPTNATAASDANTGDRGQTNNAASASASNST
The IC50 is the concentration at which inhibition is half-maximal. In the case of `COc1ccc(CNC(=O)Nc2nc3ccc(C#N)cc3[nH]2)cc1`, the IC50 stood at 0.086 µM.

`C=CC(=O)Nc1ccc2nc(NC(=O)NCc3ccc(OC)cc3)sc2c1`: the IC50 is over 10 µM.

`C=CC(=O)c1ccc2nc(NC(=O)NCc3ccc(OC)cc3)sc2c1`: the IC50 came to 4.05 µM. Still for that read-out and setting: the same measure for `C=CC(=O)c1ccc2nc(NC(=O)NCc3ccc(OC)cc3)[nH]c2c1`: 1.82 µM; for `COc1ccc(CNC(=O)Nc2nc3ccc(C(=O)CBr)cc3s2)cc1`: 0.77 µM. Turning to `C#CC(=O)c1ccc2nc(NC(=O)NCc3ccc(OC)cc3)[nH]c2c1`, the concentration for half-maximal inhibition (IC50) came to 2.47 µM. Regarding `C=CC(=O)Nc1ccc2nc(NC(=O)NCc3ccc(OC)cc3)[nH]c2c1`, the IC50 was over 10 µM. Consider `COc1ccc(CNC(=O)Nc2nc3ccc(C(=O)CBr)cc3[nH]2)cc1`, for which the concentration for half-maximal inhibition (IC50) stood at 0.13 µM.

On to `COc1ccc(CNC(=O)Nc2nc3ccc(C#N)cc3s2)cc1`, for which the IC50 came out at 0.11 µM. On to `COc1ccc(CNC(=O)Nc2nc3ccc(C(C)=O)cc3[nH]2)cc1`, for which the IC50 worked out at 0.26 µM.

For `C#CC(=O)c1ccc2nc(NC(=O)NCc3ccc(OC)cc3)sc2c1`, the IC50 was 4.21 µM. `COc1ccc(CNC(=O)Nc2nc3ccc(C(C)=O)cc3s2)cc1`: the IC50 stood at 2.26 µM.

Another assay deals with T1, Glycogen synthase kinase-3 beta. The assay can be described thus: Time-dependent irreversible inhibition of recombinant human GSK3beta at 0.05 to 0.1 uM using prephosphorylated peptide as substrate by Kinase-glo luminescence assay. In a few lines: (§1)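 Inhibitor pre-incubated with GSK-3β for varying lengths of time before the kinase reaction. Inhibition is expressed as percentage inhibition at each pre-incubation time.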
Target sequence in this assay (P49841 whole entry, looked up): as the sequence (P49841 whole entry) above
Regarding `COc1ccc(CNC(=O)Nc2nc3ccc(C#N)cc3[nH]2)cc1`, the TDI entry is “Active”.

A further assay has the same target. The experiment in a line: Time-dependent irreversible inhibition of recombinant human GSK3beta at 0.05 to 0.2 uM using prephosphorylated peptide as substrate by Kinase-glo luminescence assay. In a few lines:
as §1
Target sequence in this assay (P49841 whole entry, looked up): as the sequence (P49841 whole entry) above
`COc1ccc(CNC(=O)Nc2nc3ccc(C(=O)CBr)cc3[nH]2)cc1`: the TDI result is “Active”.
